The term half-life denotes the time needed for the level to fall by half in the phase considered. Broadly, the Tmax is the time at which the peak concentration occurs. Usually AUC(0-inf) stands for the area under the concentration-time curve extrapolated to infinity. In general, AUC(0-t) refers to the area under the concentration-time curve up to a stated or last time point. What is called clearance is the rate of elimination divided by the concentration. One may read the bioavailability as dose-corrected exposure relative to a reference, in per cent.

Series [1] in a line: Drug excretion in bile duct cannulated F344 rat bile at 1 mg/kg, po administered as single dose after 0 to 48 hrs by scintillation counting method. The arrangement: dose 1 mg/kg, route oral. The class given is ADME, organism-based. The settings on record: in vivo. Put shortly: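 Common bile duct was cannulated under diethyl ether in fasted F344 rats. After recovery, [14C]-labelled drug (1 mg/kg, 41.9 µCi/kg) was given iv via tail vein or by oral gavage (n = 4). Rats were held in Bollman cages and bile was collected at 4°C over 0–48 h intervals. Bile was counted by liquid scintillation; % of dose.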

For a further series, the system named is Ileum. The experiment in a line: Drug distribution in F344 rat ileum at 1 mg/kg, po administered as single dose after 1 hr by scintillation counting method. It counts as ADME, organism-based. The settings on record: in vivo. Details: dose 1 mg/kg, route oral. Put shortly:
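[14C]-labelled drug (1 mg/kg, 42.4 µCi/kg) was given orally to fasted F344 rats (148–168 g, n = 3). Contents of stomach, duodenum+jejunum, ileum and cecum were washed out with water at 0.5–8 h, homogenized, solubilized and counted by liquid scintillation. Results are % of dose, mean ± S.D.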

Series [2] can be described thus: Drug metabolism in monkey intestinal S9 fractions at 0.42 uCi/ml assessed as metabolite formation in presence of NADPH after 1 hr at 37 degC by LC-MS/MS method. The settings on record: cynomolgus monkey, s9, 1 h.
Series [3] can be described thus: Drug excretion in F344 rat urine at 1 mg/kg, po administered as single dose after 0 to 48 hrs by scintillation counting method. Details: dose 1 mg/kg, route oral. The class given is ADME, organism-based. The settings on record: in vivo. Put shortly:
(§1)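 Fasted F344 rats (152–156 g iv via tail vein; 154–159 g oral; n = 4) received [14C]-labelled drug at 1 mg/kg (41.9 µCi/kg). Animals were kept in metabolic cages; urine and feces were collected to 168 h, and expired CO2 was trapped in 2-aminoethanol/2-methoxyethanol (1:1) to 48 h. Samples were counted by liquid scintillation (feces homogenized). Results are % of dose, mean ± S.D.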

The subject of a further series is Cynomolgus monkey. Nature of the series: Drug excretion in cynomolgus monkey assessed as drug level found during cage washing at 3 mg/kg, po administered as single dose after 0 to 336 hrs by scintillation counting method. It counts as ADME, organism-based, Macaca fascicularis. The arrangement: dose 3 mg/kg, route oral. The settings on record: in vivo. Put shortly:
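Fasted cynomolgus monkeys (n = 4) received [14C]-labelled drug at 3 mg/kg, iv via saphenous vein (191 µCi/kg) or orally by stomach catheter (156.5 µCi/kg). Urine, feces and water cage-wash were collected to 336 h. Samples were counted by liquid scintillation; feces were homogenized in 4-fold water. Results are % of dose, mean ± S.D.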

Series [4] is described as follows: Drug excretion in F344 rat feces at 1 mg/kg, po administered as single dose after 0 to 168 hrs by scintillation counting method. The settings on record: in vivo. The arrangement: dose 1 mg/kg, route oral. The class given is ADME, organism-based. Put shortly: as §1
The nature of series [5]: Drug excretion in F344 rat urine at 1 mg/kg, iv administered as single dose after 0 to 48 hrs by scintillation counting method. The class given is ADME, organism-based. Details: dose 1 mg/kg, route intravenous. The settings on record: in vivo. Put shortly: as §1
Series [6] in a line: Drug metabolism in rat kidney […] S9 fractions at 0.42 uCi/ml assessed as metabolite formation in presence of NADPH after 1 hr at 37 degC by LC-MS/MS method. The class given is ADME, subcellular. The settings on record: s9, 1 h.
The subject of series [7] is Rattus norvegicus. The experiment in a line: Total drug excretion in F344 rat at 1 mg/kg, po administered as single dose after 0 to 48 hrs by scintillation counting method. The settings on record: in vivo. Details: dose 1 mg/kg, route oral. The class given is ADME, organism-based. Put shortly: (§2)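 Fasted F344 rats (n = 4) received [14C]-labelled drug at 1 mg/kg (41.9 µCi/kg), iv via tail vein or oral. They were housed in metabolic cages. Urine and feces were collected to 168 h, and expired CO2 was trapped in 2-aminoethanol/2-methoxyethanol to 48 h. Radioactivity was counted by liquid scintillation, feces after homogenization. Results are % of dose.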

Series [8] has as its system Rattus norvegicus. Nature of the series: Total drug excretion in bile duct cannulated F344 rat at 1 mg/kg, po administered as single dose after 0 to 48 hrs by scintillation counting method. The arrangement: dose 1 mg/kg, route oral. The settings on record: in vivo. It counts as ADME, organism-based. Put shortly:
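Under ether anesthesia, the common bile duct of fasted F344 rats was cannulated. After recovery, rats received 1 mg/kg (41.9 µCi/kg) of the 14C-labelled compound iv or by oral gavage (n = 4). They were kept in Bollman cages, and bile was collected at 0–6, 6–24, 24–30 and 30–48 h at 4°C. Radioactivity was measured by liquid scintillation counting as % of dose.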

Series [9] concerns Rattus norvegicus. Nature of the series: Total drug excretion in F344 rat at 1 mg/kg, iv administered as single dose after 0 to 168 hrs by scintillation counting method. The class given is ADME, organism-based. Details: dose 1 mg/kg, route intravenous. The settings on record: in vivo. Put shortly: as §2
Series [10] can be described thus: Half life in F344 rat at 0.3 mg/kg, iv administered as single dose by LC-MS/MS method. It counts as ADME, organism-based. Details: dose 0.3 mg/kg, route intravenous. The settings on record: in vivo. Put shortly:
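Fasted male F344 rats (146–185 g, n = 4 per dose) received single i.v. CS-1036. Plasma was sampled up to 48 h and analysed by LC-MS/MS. t1/2 came from noncompartmental regression of three or more log-transformed terminal-phase points. Mean ± S.D.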

Series [11] can be described thus: Tmax in F344 rat at 1 mg/kg, po administered as single dose by LC-MS/MS method. It counts as ADME, organism-based. The arrangement: dose 1 mg/kg, route oral. The settings on record: in vivo. Put shortly: (§3)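 Male F344 rats (146–185 g) and male cynomolgus monkeys (3.48–4.29 kg), n = 4 each, fasted overnight, received single iv or oral doses of 0.3, 1.0, 3.0 or 10.0 mg/kg. Monkeys had 2-week washouts between doses. Plasma was sampled to 48 h and assayed by LC-MS/MS with deuterated internal standard. Noncompartmental analysis: tmax observed; t1/2 by regression on ≥3 terminal log points; Vss = dose·AUMC/(AUC0–inf)²; Foral = oral/iv AUC0–inf at the same dose.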

Series [12] in a line: AUC (0 to infinity) in F344 rat at 0.3 mg/kg, po administered as single dose by LC-MS/MS method. Details: time infinity, dose 0.3 mg/kg, route oral. It counts as ADME, organism-based. The settings on record: plasma. Put shortly: (§4)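 Fasted male F344 rats (146–185 g) or male cynomolgus monkeys (3.48–4.29 kg), n = 4 per dose, given single iv or oral dose of 0.3, 1.0, 3.0 or 10.0 mg/kg; monkeys dosed with 2-week washouts. Blood sampled to 48 h; plasma stored frozen. LC-MS/MS with deuterated internal standard. Noncompartmental analysis: AUClast by trapezoidal rule; AUC0–inf = AUClast + Ctz/terminal rate constant; mean ± S.D.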

A short description of series [13]: AUClast in F344 rat at 10 mg/kg, iv administered as single dose by LC-MS/MS method. The settings on record: plasma. Details: time 0 - last, dose 10 mg/kg, route intravenous. It counts as ADME, organism-based. Put shortly:
as §4

Series [14] in a line: Clearance in cynomolgus monkey at 0.3 mg/kg, iv administered as single dose by LC-MS/MS method. It counts as ADME, organism-based, Macaca fascicularis. The arrangement: dose 0.3 mg/kg, route intravenous. The settings on record: in vivo. Put shortly:
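Fasted male F344 rats (146–185 g) and male cynomolgus monkeys (3.48–4.29 kg), n = 4 each, received a single iv dose; monkeys had 2-week washouts between doses. Blood was sampled up to 48 h and plasma stored at […]. Plasma parent was quantified by LC-MS/MS with a deuterated internal standard. CL = dose/AUC0–inf by noncompartmental analysis; mean ± S.D.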

Series [15] can be described thus: Oral bioavailability in cynomolgus monkey at 1 mg/kg administered as single dose by LC-MS/MS method. It counts as ADME, organism-based, Macaca fascicularis. The settings on record: in vivo. Put shortly: as §3
Series [16] can be described thus: AUClast in F344 rat at 1 mg/kg, iv administered as single dose by LC-MS/MS method. The class given is ADME, organism-based. The arrangement: time 0 - last, dose 1 mg/kg, route intravenous. The settings on record: plasma. Put shortly:
as §4

Series [17] is described as follows: AUC (0 to infinity) in F344 rat at 10 mg/kg, iv administered as single dose by LC-MS/MS method. It counts as ADME, organism-based. Details: time infinity, dose 10 mg/kg, route intravenous. The settings on record: plasma. Put shortly:
as §4

Series [18] is described as follows: AUC (0 to infinity) in F344 rat at 10 mg/kg, po administered as single dose by LC-MS/MS method. The class given is ADME, organism-based. The arrangement: time infinity, dose 10 mg/kg, route oral. The settings on record: plasma. Put shortly: as §4

Consider `C[C@H]1O[C@@H](O[C@H]2[C@H](O)[C@@H](O)[C@@H](O[14C@H]3[14C@H](O)[14CH2]N[14C@@H]3[14CH2]O)O[C@@H]2CO)[C@H](O)[C@@H](O)[C@@H]1O`, for which the Drug excretion was 0.59% in series [1]; 13.34% in series [3]; 1.35% in the series with Cynomolgus monkey; 80.28% in [4]; 70.49% in series [5]; 93.26% with Rattus norvegicus [7]. Also, the Drug excretion in the series with Rattus norvegicus [8] is 0.59%; with Rattus norvegicus [9], 95.85%. For the same compound, the Drug uptake in the series on Ileum was determined as 67.7%. The Drug metabolism result in series [2] and in series [6] was “metabolite_not_detected” throughout.
Compound `C[C@H]1O[C@@H](O[C@H]2[C@H](O)[C@@H](O)[C@@H](O[C@H]3[C@H](O)CN[C@@H]3CO)O[C@@H]2CO)[C@H](O)[C@@H](O)[C@@H]1O` gave a half-life in series [10] of 14.6 h. For the same compound, the Tmax in series [11] turned out to be 0.417 h. Moreover, the values for the AUC(0-inf) in series [12], in series [17] and in series [18] were 0.0456 µg·h/mL, 53.2 µg·h/mL and 1.08 µg·h/mL, respectively. In addition, the AUC(0-t) in series [13] turned out to be 53 µg·h/mL; in [16], 4.92 µg·h/mL. For the same compound, the clearance in series [14] amounted to 0.153 L/h/kg. In addition, the bioavailability in series [15] is 0.983%.

The record behind these values is ChEMBL document CHEMBL3526127, “Absorption, elimination, and metabolism of CS-1036, a novel α-amylase inhibitor in rats and monkeys, and the relationship between gastrointestinal distribution and suppression of glucose absorption” (Drug Metab Dispos, 2013).
